Test results published in ChEMBL document CHEMBL4196166 (J Med Chem, 2018).
The source made the active and inactive calls. The calls are words filed in the database; no cut-off is given here.

Columns and labels:
HT-1080 = assay: Antimetastatic activity against luciferase-tagged human HT1080 cells xenografted in NOD.Cg-Prkdc-IL2rg<tm1Wjl>SzJAusb mouse assessed as inhibition of late-stage lung metastasis at 7.5 mg/kg/day, ip administered […] measured day 21; format: functional; settings: HT-1080, ip
Procedure, shortened: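 2.5 × 10^5 luciferase-tagged HT-1080 cells in PBS given by lateral tail vein on day 0. Daily ip dosing at 7.5 mg/kg from day -1 to day 20 (vehicle 50 mM acetate pH 5.5, 7.5% DMSO, 0.75% Tween80). Lungs harvested at day 21, homogenized, and tumour burden measured by luciferase assay. n = 4–6; one-way ANOVA with Dunnett's test.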

ASPC1 = assay: Antimetastatic activity against human AsPC1 cells xenografted in BALB/c nu/nu mouse co-implanted with human PSC assessed as reduction in metastasis lesions in liver at 10 mg/kg/day, ip measured after 28 days post first dose by microscopic analysis; format: functional, organism-based
Procedure, shortened: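 Female athymic BALB/c nu/nu mice, 6–8 weeks old. 1×10^6 AsPC-1 and 1×10^6 human pancreatic stellate cells in 50 µL PBS injected into the pancreatic tail. Treatment randomized on day 7 (n = 4/group) for 4 weeks: 10 mg/kg/day ip in 50 mM sodium acetate pH 5.5/10% DMSO/1% Kolliphor HS-15, or gemcitabine 75 mg/kg by oral gavage twice weekly, or vehicle. At kill, liver scored for visible macrometastases, fixed in formalin, and 4 µm sections stained with H&E. Chi-square test.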

Trypsin = Trypsin (Homo sapiens, UniProt P07477+P07478+P35030); assay: Inhibition of trypsin (unknown origin) using chromogenic H-D-Ile-L-Pro-L-Arg-p-nitoraniline as substrate by […]; format: protein assay
[1] = target: T1, Epithelial sodium channel subunit alpha (Homo sapiens, UniProt P37088); assay: Inhibition of S-3969-stimulated recombinant human ENaC alpha subunit expressed in HEK293 cells at 10 uM preincubated for 5 mins followed by S-3969 stimulation by FLIPR assay; format: cell-based; settings: hek293, 10 µM
T1 sequence (P37088 whole entry): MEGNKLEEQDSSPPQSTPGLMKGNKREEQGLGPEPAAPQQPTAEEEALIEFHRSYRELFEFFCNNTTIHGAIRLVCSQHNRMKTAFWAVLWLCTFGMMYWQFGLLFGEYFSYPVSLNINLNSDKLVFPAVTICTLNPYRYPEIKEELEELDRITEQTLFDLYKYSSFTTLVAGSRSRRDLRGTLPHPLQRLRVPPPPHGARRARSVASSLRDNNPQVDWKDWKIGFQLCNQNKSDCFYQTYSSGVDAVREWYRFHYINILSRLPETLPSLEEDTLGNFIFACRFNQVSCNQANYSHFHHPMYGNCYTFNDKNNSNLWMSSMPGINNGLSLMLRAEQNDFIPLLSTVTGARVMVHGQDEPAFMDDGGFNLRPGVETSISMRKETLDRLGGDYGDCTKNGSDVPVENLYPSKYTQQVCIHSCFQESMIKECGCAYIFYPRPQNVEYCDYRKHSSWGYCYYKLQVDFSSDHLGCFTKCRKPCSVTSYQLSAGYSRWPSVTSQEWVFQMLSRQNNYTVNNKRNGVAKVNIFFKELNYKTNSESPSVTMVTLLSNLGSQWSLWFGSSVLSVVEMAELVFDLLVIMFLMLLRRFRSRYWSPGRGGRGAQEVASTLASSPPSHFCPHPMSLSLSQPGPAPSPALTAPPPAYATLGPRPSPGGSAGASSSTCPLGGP
Procedure, shortened: (§1)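 HEK-293 cells transfected with human ENaC α, β and γ cDNA together, plated at 20 000 cells/well, incubated overnight at 37 °C. Loaded with membrane-potential red dye for 30 min at 37 °C. Compound preincubated 5 min in HEPES-buffered salt solution (pH 7.4, 0.3% DMSO), then stimulated with 1 µM S-3969, read on FLIPR. Signal normalized to agonist alone (100%) and agonist plus 30 µM benzamil (0%). n = 4 wells.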

[2] = target: T2, Epithelial sodium channel subunit beta (Homo sapiens, UniProt P51168); assay: Inhibition of S-3969-stimulated recombinant human ENaC beta subunit expressed in HEK293 cells at 10 uM preincubated for 5 mins followed by S-3969 stimulation by FLIPR assay; format: cell-based; settings: hek293, 10 µM; procedure, shortened: as §1
T2 sequence (P51168 whole entry): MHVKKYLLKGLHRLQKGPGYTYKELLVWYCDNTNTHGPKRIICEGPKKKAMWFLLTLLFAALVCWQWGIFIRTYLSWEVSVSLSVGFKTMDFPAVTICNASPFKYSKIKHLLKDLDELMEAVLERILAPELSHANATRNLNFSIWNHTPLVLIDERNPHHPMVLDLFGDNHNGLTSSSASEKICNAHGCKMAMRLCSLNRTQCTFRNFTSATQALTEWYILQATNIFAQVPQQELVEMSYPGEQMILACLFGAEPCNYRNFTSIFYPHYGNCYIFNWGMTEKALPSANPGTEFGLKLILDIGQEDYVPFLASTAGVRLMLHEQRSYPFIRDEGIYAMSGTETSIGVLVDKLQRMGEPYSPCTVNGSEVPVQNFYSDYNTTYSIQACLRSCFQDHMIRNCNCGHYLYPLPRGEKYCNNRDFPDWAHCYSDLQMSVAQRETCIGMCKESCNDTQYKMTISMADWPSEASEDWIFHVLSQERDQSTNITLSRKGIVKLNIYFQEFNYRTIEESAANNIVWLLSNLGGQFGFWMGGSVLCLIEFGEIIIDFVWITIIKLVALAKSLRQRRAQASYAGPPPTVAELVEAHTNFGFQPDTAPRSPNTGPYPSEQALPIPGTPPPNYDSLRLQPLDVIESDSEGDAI

[3] = target: T3, Epithelial sodium channel subunit gamma (Homo sapiens, UniProt P51170); assay: Inhibition of S-3969-stimulated recombinant human ENaC gamma subunit expressed in HEK293 cells at 10 uM preincubated for 5 mins followed by S-3969 stimulation by FLIPR assay; format: cell-based; settings: hek293, 10 µM; procedure, shortened: as §1
T3 sequence (P51170 whole entry): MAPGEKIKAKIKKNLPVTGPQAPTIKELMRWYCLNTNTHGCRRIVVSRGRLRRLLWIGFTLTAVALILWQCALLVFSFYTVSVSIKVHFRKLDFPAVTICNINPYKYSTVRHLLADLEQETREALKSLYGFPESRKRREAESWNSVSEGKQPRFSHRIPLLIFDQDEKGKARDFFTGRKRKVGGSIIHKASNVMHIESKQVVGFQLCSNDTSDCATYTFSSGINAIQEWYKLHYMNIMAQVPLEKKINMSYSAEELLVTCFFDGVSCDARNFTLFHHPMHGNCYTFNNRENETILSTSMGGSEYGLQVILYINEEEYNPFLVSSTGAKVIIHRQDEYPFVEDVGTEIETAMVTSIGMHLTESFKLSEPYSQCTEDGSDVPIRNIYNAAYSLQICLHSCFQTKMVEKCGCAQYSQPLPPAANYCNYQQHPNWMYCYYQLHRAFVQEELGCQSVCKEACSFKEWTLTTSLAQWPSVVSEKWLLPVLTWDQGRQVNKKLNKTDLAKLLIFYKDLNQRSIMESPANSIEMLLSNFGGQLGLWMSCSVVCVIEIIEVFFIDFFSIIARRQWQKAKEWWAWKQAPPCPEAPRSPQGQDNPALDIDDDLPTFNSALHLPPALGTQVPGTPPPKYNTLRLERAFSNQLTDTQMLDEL

Structure (SMILES)	inhibition in vivo at 7.5 mg/kg/day (HT-1080) [%]	Activity (ASPC1)	IC50 (Trypsin) [µM]	inhibition (INH) [1]	inhibition (INH) [2]	inhibition (INH) [3]
COc1ncc(-c2nc(C(=O)NC(=N)N)c(N)nc2N2CCCCCC2)cn1	33	Active	–	–	–	–
N=C(N)NC(=O)c1nc(Cl)c(N2CCCCCC2)nc1N [N,N-HEXAMETHYLENEAMILORIDE]	–	–	> 10	Not Active	Not Active	Not Active
N=C(N)NC(=O)c1nc(-c2cc3ccccc3o2)c(N2CCCCCC2)nc1N	21	Active	> 10	Not Active	Not Active	Not Active
